In the EternaBench riboswitch data:

Test system: MS2 coat protein
Experiment: apparent Kd, MS2 coat protein; higher = weaker binding; RNA-MaP array; theophylline 2 mM where present
In short: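 The apparent Kd is reported as the median of filtered per-cluster binding-curve fits. To get these curves, designs transcribed by stalled E. coli RNA polymerase on Illumina sequencing-chip clusters were titrated with SNAP-549-labelled MS2 coat protein from 0.7 or 1.5 nM, doubling to 3 µM. Titrations were run without and then with constant ligand in 100 mM Tris-HCl pH 7.5, 80 mM KCl, 4 mM MgCl2, BSA, DTT, yeast tRNA and Tween-20, and green signal was normalised to red-channel RNA signal and control-cluster median Fmax.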

[1] = designed as: OFF switch for theophylline, no ligand
[2] = ligand present: theophylline, designed as: OFF switch for theophylline
[3] = designed as: ON switch for theophylline, no ligand
[4] = ligand present: theophylline, designed as: ON switch for theophylline

| Sequence | apparent Kd [1] | apparent Kd [2] | apparent Kd [3] | apparent Kd [4] |
| --- | --- | --- | --- | --- |
| UGACAUUGCUCAGAUACCAGACAUGAGGAUCACCCAUGUACCAAGGUAACCGAAAGGCAUGUCCCUUGGCAGCUGAGCAAUGUCU | 11.1 nM | 225 nM | – | – |
| UUUGCACAUGAGGAUCACCCAUGUACAGAUACCAGCCUCAUCUACGGCCCUUGGCAGCUGAGAUAAUGGUGACGUGAUGGGCUUU | 14 nM | 26.3 nM | – | – |
| AAGACAUGAGGAUCACCCAUGUGGAGGGAUACCAGCCUGUGUGUGGGCCCUUGGCAGCUUAAAUUUAAUUUAAUUAAAUAAAUUU | – | – | 34.7 nM | 36.1 nM |
| CUUAUAGUAACUGAUACCAGUGUACUGACAUGAGGAUCACCCAUGUUGGGUUUUGUUGUACACCCUUGGCAGCAGAAUCUAUAAG | 69.5 nM | 86.6 nM | – | – |
| UGACAUUGCUGCGAUACCAGACAUGAGGAUCACCCAUGUACCAAGGUAAAGAAAUAACGUGUCCCUUGGCAGCGCAGCAAUGUCU | 9.91 nM | 91.1 nM | – | – |
| GAUGAUAUUGCAGAUACCAGACACAUGAGGAUCACCCAUGUCGCUGGGUUACUGGAUCGUGUCCCUUGGCAGCUGCGAUAUCAUC | 286 nM | 69.4 nM | – | – |
| UGGUUUGUGAUGGAUACCAGCAGAGAAAACGUUUAUCCUAACAUGAGGAUCACCCAUGUAUGCCCUUGGCAGCUGUUGUGGGCUA | 32 nM | 34.9 nM | – | – |
| GCUUGGGUGGCACAGCCCUGGCAGUGCGAUACCAGCACGGUAACGUGCCCUUGGCAGCGCACAUGAGGAUCACCCAUGUGGUGCG | 69.5 nM | 345 nM | – | – |
| CUCGAGGCCGGUGAUACCAGACACGAAACUAUACAUGAGGAUCACCCAUGUCAAACAACGGUCCCUUGGCAGCAUGGGUGUAUCC | – | – | 68.9 nM | 64.5 nM |
| AACAUGAGGAUCACCCAUGUGUCCCUUGAUACCAGUCCCAUGUGAGACCCUUGGCAGCAAACAUGAGGAUCACCCAUGUCCCAUG | – | – | 102 nM | 142 nM |
| AAUAACAUGAGGAUCACCCAUGUAAAAGAUACCAGAUGCAUGAUGAUCCCUUGGCAGCUUAAACGCGAUUGAUUACAAUCGCGAA | – | – | 34.4 nM | 91.8 nM |
| AUUAUCAUGGUCAUAUAUAUUUCGUCAGAUACCAGACUAGAUAUAGUCCCUUGGCAGCUGUUACAUGAGGAUCACCCAUGUUAUU | 121 nM | 44.5 nM | – | – |
| GGUGAUCCGUAUCACCGGAUCACCGGUGAUACCAGCAUCGAAAGAUGCCCUUGGCAGCACCAACAUGAGGAUCACCCAUGUAAUA | – | – | 165 nM | 26.4 nM |
| AGAUCUUUCGAAAGAAGGAUCUUGGCUGAUACCAGAGACGAAAGUCUCCCUUGGCAGCAGUGCCAACAUGAGGAUCACCCAUGUA | – | – | 45.8 nM | 24.1 nM |
| UCUUACUAUAGUGAUACCAGACGUACAUGAGGAUCACCCAUGUUACAUUCUUGGUUAAAAGUCCCUUGGCAGCACGAUUUGUUCG | 9.28 nM | 9.5 nM | – | – |
| UGUAUGUGAUUUGAUACCAGACCAGCUGGUGGUACAUGAGGAUCACCCAUGUAGGUUUGGGUCCCUUGGCAGCAAAUCGCAUACU | – | – | 47.9 nM | 30 nM |
| UCUACAUGAGGAUCACCCAUGUGCCAUGAUACCAGACAUGAAAAUGUCCCUUGGCAGCAUGGGUAGCGCAUCCGAAAGGAUGCGU | – | – | 32.2 nM | 657 nM |
| CAUAAUUUAUCCUAUAAAACUAUUAGUGAUACCAGCACCUCAUGAUGCCCUUGGCAGCACUUACAUGAGGAUCACCCAUGUUUUA | – | – | 172 nM | 214 nM |
| UGCAUCAUAAUCAUGUAGGUGCUAGGUGAUACCAGCAUCGAAAGAUGCCCUUGGCAGCACCAACAUGAGGAUCACCCAUGUAAUA | – | – | 216 nM | 97.1 nM |
| AUAACAUGAGGAUCACCCAUGUAAGGUGAUACCAGACGAAGUAAAGUCCCUUGGCAGCACAAGUAAAGUUACGAAUAUUGAUAGA | – | – | 430 nM | 47.3 nM |
| AGGAAACAACAUGAGGAUCACCCAUGUGAUACCAGUAUCAAAAGAUACCCUUGGCAGCACACAUGACAUGAGGAUCACCCAUGUA | – | – | 41.4 nM | 84.4 nM |
| CGUAUUGUAACUGAUACCAGUGUACUGACAUGAGGAUCACCCAUGUUGGGUUUUGUUGUACACCCUUGGCAGCAGAAUCAAUACG | 68.7 nM | 122 nM | – | – |
| AUCCUCUAGAAUGAUACCAGACCAAACAUGAGGAUCACCCAUGUAUCAGGCAAUUGUUACGUCCCUUGGCAGCAUGUAUGCCGAC | – | – | 27.7 nM | 28.1 nM |
| ACCUACACGGAGACGUGUAGGAGUAAUGAUACCAGCAUGGAGACAUGCCCUUGGCAGCGUUACAUGAGGAUCACCCAUGUGGUGC | 21.1 nM | 483 nM | – | – |
| GCACGACAUGAGGAUCACCCAUGUGCAGAUACCAGUAAUGUAUAUUACCCUUGGCAGCUGAGUAGAUCUGGAGGGCUAUAGGUAA | – | – | 13.8 nM | 20.8 nM |
| UAAAAUAAAAGGGUGAAGGUAUAAACAGAUACCAGCCAGAUAACUGGCCCUUGGCAGCUGAAUGACAUGAGGAUCACCCAUGUCU | – | – | 12 nM | 33.3 nM |
